# Shown are actives, neighbours in structure and some others; about 1.9% of the full set was active somewhere.
# Ecoli rRNA inh: reduced GFP signal of wild-type E. coli, primary screen, bacterial rRNA inhibitor project, GFP/RFP fluorescence, OD600, single point | GFP signal change (wild-type ribosome), % (concentration not given with the values) | E. coli WT GFP vs humanized-ribosome RFP mutants, 24 h; hits give low values; DMSO median 0, no signal -100 | hit rate 1.6% among 350,000 | AID 720706, 2013;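 active = significant combined selectivity score with lowered wild-type GFP, culture density cut under 30%, mutant RFP and density less affected; inactive = any of these conditions unmet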
# RAD54 branch: inhibitors of human RAD54 branch migration, primary screen, biochemical, fluorescence, single point. inhibition, % at 10.4 µM. hit rate 0.14% among 360,000. RAD54 Holliday junction branch migration, FAM/BHQ fluorescence. DNA repair and recombination protein RAD54-like (Homo sapiens), Q92698;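 active = mean normalized replicate activity at least 40 and at least half of replicates scoring 40 or more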;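 note: 0% = median of neutral control wells and 100% = median of positive control wells; inhibitors cause a drop in the FAM fluorescence signal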
# PglD inh: C. jejuni PglD acetyltransferase inhibitors, primary screen, biochemical, DTNB colorimetric, single point. UDP-N-acetylbacillosamine N-acetyltransferase PglD (Campylobacter jejuni). purified PglD enzyme, DTNB colorimetric CoA detection. inhibition, % at 12.5 µM. hit rate 0.098% among 360,000; in the data active = inhibition above about 16%, passing the limit was not always enough
# Cneo AK release: Cryptococcus neoformans cell lysis inducers, primary screen, AK release luminescence, single concentration | lysis activity, % at 15 µM | C. neoformans lysis, adenylate kinase release luminescence, 4 h; normalised: neutral wells 0, clomiphene wells 100 | AID 651654, 2012 | hit rate 0.2% among 360,000;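 active = mean lysis activity across replicates of at least 80%, whatever share of replicates individually reach that level; inactive = mean lysis activity below 80%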
#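 Test system: log-phase Cryptococcus neoformans yeast cells. Input: 5 × 10^6 yeast cells/mL. Medium: fresh YPD growth medium. Doses: single dose. Incubation: static 4 h at 37 °C with compound, 1 h detection. Measured by: luminescent adenylate kinase detection reagent. Read-out: signal increase indicating cell lysis. Benchmarks: Clomiphene.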
# RAD52 inh: RAD52 DNA annealing inhibitors, primary screen, biochemical, FRET, single point, set 2; DNA repair protein RAD52 homolog (Homo sapiens), P43351; inhibition, % at 18.7 µM; hit rate 0.46% among 360,000; recombinant RAD52 DNA annealing, FRET fluorescence; AID 651710, 2012;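 active = every replicate showing at least 50% inhibition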
# Target sequence (P43351 whole entry, looked up): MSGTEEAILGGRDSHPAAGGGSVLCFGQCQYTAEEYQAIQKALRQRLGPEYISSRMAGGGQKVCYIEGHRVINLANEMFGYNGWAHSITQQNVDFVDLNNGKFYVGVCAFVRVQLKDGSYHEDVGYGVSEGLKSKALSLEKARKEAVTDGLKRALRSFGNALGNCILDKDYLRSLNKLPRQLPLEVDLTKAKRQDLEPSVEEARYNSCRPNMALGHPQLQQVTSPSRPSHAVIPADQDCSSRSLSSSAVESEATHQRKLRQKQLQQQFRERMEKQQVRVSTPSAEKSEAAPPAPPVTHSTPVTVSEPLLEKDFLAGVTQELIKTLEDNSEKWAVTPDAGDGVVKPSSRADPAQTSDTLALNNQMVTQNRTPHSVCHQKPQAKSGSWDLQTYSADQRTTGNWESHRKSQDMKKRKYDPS
# Starred values were filed as active, the others as inactive; · = no result shown.
SMILES,Ecoli rRNA inh,RAD54 branch,PglD inh,Cneo AK release,RAD52 inh
O=[N+]([O-])c1cccc2nc(-c3ccccc3)c(-c3ccccc3)nc12,-7.6,-12.5,-5.7,-3.4,-2.2
COc1ccc2c3c(n(C)c2c1)[C@H](CO)N(C)CC31CCN(CC2CC2)CC1,4.1,·,·,·,·
Cc1nn(C(C)(C)C)c(C)c1/C=N/OC(=O)Nc1ccc(Cl)cc1,-26.6*,0.1,0.0,-1.2,-15.0
Cc1ccccc1NC(=S)NCCc1c[nH]c2ccccc12,-24.1*,·,·,·,-3.9
C[C@@H]1CCCCO[C@@H](CN(C)C(=O)Nc2ccc(F)cc2)[C@@H](C)CN([C@H](C)CO)C(=O)c2cc(NC(=O)c3ccncc3)ccc2O1,1.7,2.5,-0.5,-2.5,-7.6
O=C(C[C@@H]1CC[C@H](NC(=O)Cc2ccccn2)[C@@H](CO)O1)NCCCN1CCOCC1,1.0,5.6,4.3,1.8,-6.5
COc1ccccc1CCNC(=O)c1cccc(NC(=O)CC2SC(N3CCCCC3)=NC2=O)c1 (configuration not stated),-21.1*,1.0,-1.4,-0.2,-32.7
O=C(COc1ccccc1Br)Nc1ccc(S(=O)(=O)N2CCCC2)cc1,-23.2*,3.0,-4.5,0.4,-10.7
Cn1c(N)c(C(=O)COC(=O)CSc2ccccc2)c(=O)n(C)c1=O,-17.6*,·,·,·,-14.6
CCC(=O)Nc1cccc(NC(=S)NC(=O)c2ccc(C)cc2)c1,-1.2,·,·,·,-9.8
COc1ccc(C(=O)NCC2CCN(C(=O)C(=O)c3cc4ccccc4o3)CC2)c(OC)c1,-13.2*,·,·,·,-34.3
CC(C)CCNC(=O)C(c1ccco1)N(CC1CCCO1)C(=O)Cn1nnc2ccccc21 (configuration not stated),3.6,-1.2,-3.3,2.9,-10.7
O=C(NCc1ccccc1)[C@H]1[C@H](CO)[C@H]2Cn3c(cccc3=O)[C@@H]1N2CC1CCCC1,1.2,-4.4,-2.6,57.4,14.2
CC(=O)c1cccc(S(=O)(=O)N2CCC(c3nc4ccccc4[nH]3)CC2)c1,2.1,-1.8,0.7,0.7,-17.5
O=C1c2ccccc2C(c2nnnn2Cc2ccccc2)N1CCOc1ccccc1 (configuration not stated),-17.4,·,·,·,-6.8
Cc1cc(C)n(-c2nc(NCCCN(C)C)c3c4c(sc3n2)COC(C)(C)C4)n1,-6.9,1.6,-1.3,-0.8,-2.3
O=[N+]([O-])c1ccc(N2CCCCC2)nc1N1CCCCC1,-39.7*,-4.9,-14.2,-6.2,-3.4
C[C@@H]1CCCCO[C@@H](CN(C)S(C)(=O)=O)[C@H](C)CN([C@H](C)CO)C(=O)c2cc(NS(C)(=O)=O)ccc2O1,1.4,-1.0,-2.5,1.5,·
CN(CC(=O)Nc1ccccc1Cl)C(=O)COC(=O)CN1C(=O)NC2(CCCC2)C1=O,2.2,2.4,-0.6,1.3,-15.2
Cc1ccccc1-c1ccc(C2[C@H]3CNC[C@@H]2N3C(=O)Nc2ccc(Cl)cc2)cc1 (some centres not stated),-60.6,·,·,·,·
CCOC(=O)c1c(NC(=O)CN2CCN(C(=O)C3CCCO3)CC2)sc(C)c1C (configuration not stated),0.6,-11.7,2.4,0.9,1.2
COC(=O)c1cc(S(=O)(=O)NCC2CCN(C(=O)C(=O)c3cc4ccccc4o3)CC2)cs1,-18.8*,·,·,·,-13.1
CCSC1=NCCN1S(=O)(=O)c1ccc2ccccc2c1,-30.4*,·,·,·,-11.3
NC(=O)c1cc(C(=O)c2ccccc2Cl)c[nH]1,-5.2,·,·,·,5.4
Cc1ccc(NC(=O)COc2ccccc2C#N)cc1S(=O)(=O)N1CCCCCC1,-24.9*,2.9,6.2,0.8,-22.5
CCCNC(=O)N1C[C@@H]2[C@H](c3ccccc31)[C@H](CO)N2C(=O)c1ccncc1,1.1,3.5,-0.1,4.3,-8.9
